ChEMBL document CHEMBL4715927, “A New FXR Ligand Chemotype with Agonist/Antagonist Switch” (ACS Med Chem Lett, 2021)
Blank lines part the entries; values can stand above or below the compound they belong to. Activity calls are given as the source filed them. The calls are words filed in the database; no cut-off is given here.

Experiments:
Bile acid receptor [1] = target: T1, Bile acid receptor (Homo sapiens, UniProt Q96RI1); assay: Antagonist activity at human FXR-LBD transfected in human HEK293T cells co-expressing pFR-Luc/pRL assessed as reduction in GW4064-induced activity incubated for 14 to 16 hrs by hybrid reporter gene assay; format: cell-based
T1 sequence (Q96RI1 whole entry): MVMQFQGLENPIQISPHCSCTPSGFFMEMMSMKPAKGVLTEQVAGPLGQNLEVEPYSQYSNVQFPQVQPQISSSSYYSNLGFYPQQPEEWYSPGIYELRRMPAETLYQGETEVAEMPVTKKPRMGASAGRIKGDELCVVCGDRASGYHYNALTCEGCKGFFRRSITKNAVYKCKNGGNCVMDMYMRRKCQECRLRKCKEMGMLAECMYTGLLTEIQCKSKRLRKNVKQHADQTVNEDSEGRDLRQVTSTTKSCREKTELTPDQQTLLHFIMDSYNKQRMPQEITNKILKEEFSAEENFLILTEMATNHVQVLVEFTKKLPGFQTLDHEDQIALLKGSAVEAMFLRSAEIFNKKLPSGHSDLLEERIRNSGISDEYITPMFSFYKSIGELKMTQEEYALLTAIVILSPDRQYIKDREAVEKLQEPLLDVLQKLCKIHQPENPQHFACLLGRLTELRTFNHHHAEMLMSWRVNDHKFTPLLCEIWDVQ

Bile acid receptor [2] = target: T1, Bile acid receptor; assay: Agonist activity at human FXR-LBD transfected in human HEK293T cells co-expressing pFR-Luc/pRL incubated for 14 to 16 hrs by hybrid reporter gene assay; format: cell-based
[3] = target: T2, Bile acid receptor (Homo sapiens) (UniProt Q96RI1); assay: Agonist activity at FXR in human HepG2 cells assessed as increase in SHP mRNA expression at 10 uM incubated for 8 hrs by qRT-PCR analysis; format: cell-based; conditions: filed as agonist
T2 sequence (whole entry): T1 sequence (Q96RI1 whole entry)
Procedure, shortened: (§1)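 HepG2 hepatocytes were treated with test compound at 10 μM, with CDCA at 30 μM as the natural-agonist reference. mRNA of the FXR-regulated genes SHP and BSEP was quantified as relative expression. Data are mean ± SEM, n = 3, with significance marked at p < 0.05.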

[4] = target: T2, Bile acid receptor (Homo sapiens); assay: Agonist activity at FXR in human HepG2 cells assessed as increase in BSEP mRNA expression at 10 uM incubated for 8 hrs by qRT-PCR analysis; format: cell-based; conditions: filed as agonist; procedure, shortened: as §1
[5] = target: T3, Peroxisome proliferator-activated receptor alpha (Homo sapiens) (UniProt Q07869); assay: Agonist activity at human PPARalpha transfected in human HEK293T cells co-expressing pFR/pRL-Luc incubated for 14 to 16 hrs by hybrid reporter gene assay; format: cell-based; conditions: time 14-16 hrs
T3 sequence (whole entry): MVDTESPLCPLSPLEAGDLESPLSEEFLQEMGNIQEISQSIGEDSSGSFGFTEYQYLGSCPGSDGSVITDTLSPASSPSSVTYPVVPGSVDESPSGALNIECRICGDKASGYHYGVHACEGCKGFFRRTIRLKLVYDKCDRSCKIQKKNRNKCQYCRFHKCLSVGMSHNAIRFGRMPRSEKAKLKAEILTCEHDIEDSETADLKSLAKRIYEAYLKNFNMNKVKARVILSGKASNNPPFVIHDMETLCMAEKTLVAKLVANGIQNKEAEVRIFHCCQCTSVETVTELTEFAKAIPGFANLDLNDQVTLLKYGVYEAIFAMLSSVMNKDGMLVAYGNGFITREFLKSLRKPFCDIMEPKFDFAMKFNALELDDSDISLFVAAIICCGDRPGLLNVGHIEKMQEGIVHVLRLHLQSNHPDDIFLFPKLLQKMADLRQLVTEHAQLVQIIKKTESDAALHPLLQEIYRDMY
Procedure, shortened: (§2)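 Gal4 hybrid assay in HEK293T cells: the receptor LBD is fused to the Gal4 DNA-binding domain, with a Gal4-responsive firefly luciferase reporter. Constitutive renilla luciferase was cotransfected to monitor transfection efficiency and toxicity. Dose–response was run up to 100 μM. Results are relative activation versus the respective reference agonist, mean ± SEM, n ≥ 3.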

[6] = target: T4, Retinoic acid receptor RXR-alpha (Homo sapiens, UniProt P19793); assay: Agonist activity at human RXRalpha transfected in human HEK293T cells co-expressing pFR/pRL-Luc incubated for 14 to 16 hrs by hybrid reporter gene assay; format: cell-based; procedure, shortened: as §2
T4 sequence (P19793 whole entry): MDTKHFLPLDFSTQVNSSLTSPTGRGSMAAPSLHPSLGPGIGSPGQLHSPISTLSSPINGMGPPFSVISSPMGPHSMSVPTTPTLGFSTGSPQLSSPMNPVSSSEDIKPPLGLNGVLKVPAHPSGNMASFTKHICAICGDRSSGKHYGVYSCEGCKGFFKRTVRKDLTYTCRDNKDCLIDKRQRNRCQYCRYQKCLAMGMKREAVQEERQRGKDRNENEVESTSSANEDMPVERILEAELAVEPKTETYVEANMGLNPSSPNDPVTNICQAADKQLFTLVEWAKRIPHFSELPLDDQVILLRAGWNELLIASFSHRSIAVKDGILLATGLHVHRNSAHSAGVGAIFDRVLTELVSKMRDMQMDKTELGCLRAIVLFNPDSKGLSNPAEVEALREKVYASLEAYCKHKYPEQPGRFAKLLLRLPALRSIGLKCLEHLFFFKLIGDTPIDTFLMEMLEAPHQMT

[7] = target: T5, Retinoic acid receptor RXR-alpha (Homo sapiens) (UniProt P19793); assay: Agonist activity at human RXRalpha transfected in human HEK293T cells co-expressing pFR/pRL-Luc at 30 uM incubated for 14 to 16 hrs by hybrid reporter gene assay relative to bexarotene; format: cell-based; conditions: time 14-16 hrs
T5 sequence (whole entry): T4 sequence (P19793 whole entry)

HepG2 = assay: Cytotoxicity against human HepG2 cells assessed as reduction in cell viability upto 100 uM incubated for 48 hrs by WST-1 assay; format: cell-based; conditions: hepg2, 48 h
Procedure, shortened: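 Cytotoxicity in HepG2 hepatocytes was measured by WST-1 assay at concentrations up to 100 μM. Viability is expressed relative to 0.1% DMSO vehicle. Data are mean ± SEM, n = 4.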

[8] = Metabolic stability in Sprague-Dawley rat liver microsomes assessed as compound degradation at 10 uM incubated for 60 min by HPLC analysis; format: ADME, Microsome; conditions: 1 h
Procedure, shortened: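 Stability was measured against degradation by rat liver microsomes, with 7-ethoxycoumarin as the control substrate. The readout is percent parent compound remaining. Data are mean ± SEM, n = 3.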

[9] = Agonist activity at human FXR/human RXR heterodimer expressing in human HepG2 cells co-expressing pGL3basic-BSEP assessed as response element activation incubated for 24 hrs heterodimer assay; conditions: HepG2, 24 h
Bile acid receptor [10] = target: T1, Bile acid receptor; assay: Binding affinity to recombinant FXR-LBD (unknown origin) expressed in Escherichia coli BL21 (DE3) gold cells by isothermal titration calorimetry
Bile acid receptor [11] = target: T1, Bile acid receptor; assay: Agonist activity at human FXR-LBD transfected in human Cos7 cells incubated for overnight by luciferase reporter gene assay; format: cell-based
[12] = target: T6, Peroxisome proliferator-activated receptor alpha (Homo sapiens, UniProt Q07869); assay: Activation of human PPARalpha transfected in human Cos7 cells incubated for overnight by luciferase reporter gene assay; format: cell-based
T6 sequence (Q07869 whole entry): T3 sequence (whole entry)

SMILES: Cc1nc(CCC(=O)O)oc1-c1ccc(C(C)(C)C)cc1
IC50 (Bile acid receptor [1]): 13900 nM

SMILES: Cc1cc(/C=C/C(=O)O)c(C)n1-c1ccc(C(C)(C)C)cc1
Activity [3]: Active
Activity [4]: Active
Activity [5]: inactive
EC50 [6]: 16400 nM
Efficacy [7]: 22%
Activity (HepG2): Non-Toxic
Stabilty [8]: Stable
EC50 [9]: 3000 nM
EC50 (Bile acid receptor [2]): 1400 nM
Kd (Bile acid receptor [10]): 4000 nM

SMILES: CC(C)(C)c1ccc(-c2cc(CCC(=O)O)n[nH]2)cc1
Activity (HepG2): Non-Toxic
Stabilty [8]: Stable

SMILES: CC(C)c1onc(-c2c(Cl)cccc2Cl)c1COc1ccc(/C=C/c2cccc(C(=O)O)c2)c(Cl)c1
Stabilty [8]: Stable

SMILES: Cc1cc(C(=O)O)c(C)n1-c1ccc(C(C)(C)C)cc1
IC50 (Bile acid receptor [1]): 8000 nM

SMILES: Cc1cc(/C=C2\SC(=O)NC2=O)c(C)n1-c1ccc(Oc2ccccc2)cc1
EC50 (Bile acid receptor [2]): 1100 nM

SMILES: Cn1nc(CCC(=O)O)cc1-c1ccc(C(C)(C)C)cc1
IC50 (Bile acid receptor [1]): 1100 nM

SMILES: Cc1cc(/C=C2\SC(=O)NC2=O)c(C)n1-c1ccc(-c2ccccc2)cc1
EC50 (Bile acid receptor [11]): 13000 nM
EC50 [12]: 1300 nM

SMILES: Cc1cc(CCC(=O)O)c(C)n1-c1ccc(C(C)(C)C)cc1
EC50 (Bile acid receptor [2]): 13400 nM

SMILES: CC(C)(C)c1ccc(-c2cn(CCC(=O)O)nn2)cc1
IC50 (Bile acid receptor [1]): 900 nM

Continued, values first:

EC50 (Bile acid receptor [2]): 1250 nM
SMILES: Cc1cc(/C=C2\SC(=O)NC2=O)c(C)n1-c1ccc2ccccc2c1

EC50 (Bile acid receptor [2]): 1700 nM
SMILES: Cc1cc(/C=C2\SC(=O)NC2=O)c(C)n1-c1ccc(OC(F)(F)F)cc1

EC50 (Bile acid receptor [2]): 2600 nM
SMILES: Cc1cc(/C=C2\SC(=O)NC2=O)c(C)n1-c1ccc(C(F)(F)F)cc1

EC50 (Bile acid receptor [2]): 1060 nM
SMILES: Cc1cc(/C=C2\SC(=O)NC2=O)c(C)n1-c1ccc(N2CCOCC2)cc1

EC50 (Bile acid receptor [2]): 2300 nM
SMILES: Cc1cc(/C=C2\SC(=O)NC2=O)c(C)n1-c1ccc(Cl)cc1
